The list shows a part of the results. A number with no mark means an inactive call.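 How the source made its calls: active means mean inhibition of triplicate wells above the hit cutoff set in the primary screen (cut at about 17% in these data); inactive means the rest.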
Biological target: Neuropeptide Y receptor type 2 (Homo sapiens) (UniProt P49146)
Test: blockers of human NPY-Y2 signalling – HEK293-CNG cells, membrane potential fluorescence, triplicate, confirmation (AID 1257);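 further: 0% = DMSO with NPY challenge and 100% = BIIE0246 high control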
Details: HEK293 NPY-Y2 CNG channel, at 2.8 µM, hits give high values
Outline: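 System – HEK293 cells expressing NPY-Y2 receptor and CNG channel · Also added – NPY 8 nM plus isoproterenol 1 µM, Ro 20-1724 25 µM · Compound dosing – single nominal compound dose of 2.8 µM · Incubation – 60 min NPY incubation, room temperature · Technique – voltage-sensitive dye fluorescence · Measure – 30-min to baseline fluorescence ratio, control-normalized · Repeats – three replicates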

Chain of Neuropeptide Y receptor type 2 (Homo sapiens) (P49146 whole entry, looked up): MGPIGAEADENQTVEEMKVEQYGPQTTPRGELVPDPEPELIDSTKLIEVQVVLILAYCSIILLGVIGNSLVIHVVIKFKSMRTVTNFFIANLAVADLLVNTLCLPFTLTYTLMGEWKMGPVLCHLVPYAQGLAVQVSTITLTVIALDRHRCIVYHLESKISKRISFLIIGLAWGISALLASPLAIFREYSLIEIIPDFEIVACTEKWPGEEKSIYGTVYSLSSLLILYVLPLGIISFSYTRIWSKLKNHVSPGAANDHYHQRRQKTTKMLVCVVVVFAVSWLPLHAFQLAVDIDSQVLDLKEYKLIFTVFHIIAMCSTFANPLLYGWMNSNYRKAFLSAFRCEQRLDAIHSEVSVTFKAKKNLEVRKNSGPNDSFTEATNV

## O=C(COC(=O)c1ccccc1)Nc1ccc(Cl)cc1C(=O)c1ccccc1
  inhibition: 15.9%
